# Measurements: ChEMBL document CHEMBL4823272 (Eur J Med Chem, 2021)
# Calls of active or inactive are those of the source. The rule behind the calls is not given here.
# Legend:
# [1] = target: T1, Amyloid-beta precursor protein (Homo sapiens, UniProt P05067); assay: Inhibition of human biotinylated amyloid beta (1 to 42) oligomerization measured after 1 hr by ELISA
# Method in brief: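 HFIP/TFA-treated biotinylated Aβ1-42 in DMSO/OFB buffer incubated with compound 1 h at room temperature, stopped with 0.3% Tween 20. Captured on NeutrAvidin-coated plates blocked with OFB-T (pH 7.50), 2 h at 150 rpm. Streptavidin-HRP 1:10,000 for 1 h, TMB/H₂O₂, stopped with 2% H₂SO₄, read at 450 nm. IC50 from 4-parameter logistic fit normalized to DMSO and Tween-20 controls.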
# [2] = tested on: SIM-A9; assay: Anti-inflammatory activity in mouse SIM-A9 cells assessed as inhibition of LPS-induced TNF-alpha production at 2.7 uM measured after 24 hrs by ELISA; format: functional, cell-based
# Method in brief: (§1)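 SIM-A9 cells seeded 0.25 × 10⁶/well a day ahead, then given 5 ng/mL LPS with compound for 24 h. Supernatants assayed by sandwich ELISA: capture antibody 1:250, detection antibody 1:250, avidin-HRP, TMB, stop with 2 N H₂SO₄. Read at 450 nm, 570 nm correction. Mean ± SD, n = 3.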
# [3] = tested on: SIM-A9; assay: Anti-inflammatory activity in mouse SIM-A9 cells assessed as inhibition of LPS-induced IL-6 production at 2.7 uM measured after 24 hrs by ELISA; format: functional, cell-based; method in brief: as §1
# [4] = tested on: SIM-A9; assay: Anti-inflammatory activity in mouse SIM-A9 cells assessed as inhibition of LPS-induced NO production at 2.7 uM measured after 24 hrs by Griess reagent based assay; format: functional, cell-based
# Method in brief: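 SIM-A9 cells given 5 ng/mL LPS with compound for 24 h. Conditioned medium mixed with sulfanilamide, then N-naphthyl-ethylenediamine, 5–10 min dark at room temperature. Absorbance at 520–550 nm, NO quantified against a standard curve. n = 3.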
# [5] = tested on: SIM-A9; assay: Anti-inflammatory activity in LPS-stimulated mouse SIM-A9 cells assessed as downregulation of COX-2 expression at 2.7 uM measured after 24 hrs by Western blot analysis; format: functional, cell-based
# Method in brief: (§2)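 SIM-A9 murine microglia in DMEM-F12 with 10% FBS and 5% horse serum, seeded 0.25 × 10⁶ cells/well one day before. Stimulated with 5 ng/mL LPS plus compound for 24 h. Cells lysed in RIPA with protease inhibitors, protein by Micro BCA. Equal protein on SDS-PAGE, PVDF transfer, probed with iNOS, COX-2 and tubulin antibodies (1:1000), HRP chemiluminescence.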
# [6] = tested on: SIM-A9; assay: Anti-inflammatory activity in LPS-stimulated mouse SIM-A9 cells assessed as downregulation of iNOS expression at 2.7 uM measured after 24 hrs by Western blot analysis; format: functional, cell-based; method in brief: as §2
# [7] = target: T1, Amyloid-beta precursor protein; assay: Inhibition of human amyloid beta (1 to 40) fibrillization at 100 uM measured every 15 mins by Thioflavin-T fluorescence assay relative to control
# [8] = Drug concentration in CD-1 mouse plasma at 5 mg/kg, po measured after 0.5 hrs by LC-MS/MS analysis; format: ADME, organism-based
# Method in brief: (§3)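 Male CD-1 mice dosed 5 mg/kg orally, n = 3 per time point. At 0.5 and 2.5 h, blood taken by cardiac puncture, then transcardial PBS perfusion. Brains homogenized in three volumes of PBS. Samples precipitated with cold acetonitrile, supernatant diluted with two volumes of 0.1% formic acid water, measured by LC-MS/MS. Brain/plasma ratio from these levels.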
# [9] = Drug concentration in CD-1 mouse plasma at 5 mg/kg, po measured after 2.5 hrs by LC-MS/MS analysis; format: ADME, organism-based; method in brief: as §3
# [10] = Drug concentration in CD-1 mouse brain at 5 mg/kg, po measured after 0.5 hrs by LC-MS/MS analysis; format: ADME, organism-based; method in brief: as §3
# [11] = Drug concentration in CD-1 mouse brain at 5 mg/kg, po measured after 2.5 hrs by LC-MS/MS analysis; format: ADME, organism-based; method in brief: as §3
# [12] = Ratio of drug concentration in brain to plasma of CD-1 mouse at 5 mg/kg, po after 0.5 hrs; format: ADME, organism-based; settings: read-out: BPR; method in brief: as §3
# [13] = Ratio of drug concentration in brain to plasma of CD-1 mouse at 5 mg/kg, po after 2.5 hrs; format: ADME, organism-based; settings: read-out: BPR; method in brief: as §3
# [14] = tested on: SIM-A9; assay: Induction of phagocytosis in LPS-stimulated mouse SIM-A9 cells assessed as increase in FITC signal measured after 24 hrs by FITC analysis; format: functional, cell-based
# Method in brief: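 SIM-A9 cells given LPS plus compound for 24 h, then FITC-labelled killed E. coli bioparticles at 0.125 mg/mL final for 1 h at 37 °C. Extracellular signal quenched with 0.4% trypan blue. Intracellular FITC read at Ex 494/Em 518. Mean ± SD.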
# T1 sequence (P05067 whole entry): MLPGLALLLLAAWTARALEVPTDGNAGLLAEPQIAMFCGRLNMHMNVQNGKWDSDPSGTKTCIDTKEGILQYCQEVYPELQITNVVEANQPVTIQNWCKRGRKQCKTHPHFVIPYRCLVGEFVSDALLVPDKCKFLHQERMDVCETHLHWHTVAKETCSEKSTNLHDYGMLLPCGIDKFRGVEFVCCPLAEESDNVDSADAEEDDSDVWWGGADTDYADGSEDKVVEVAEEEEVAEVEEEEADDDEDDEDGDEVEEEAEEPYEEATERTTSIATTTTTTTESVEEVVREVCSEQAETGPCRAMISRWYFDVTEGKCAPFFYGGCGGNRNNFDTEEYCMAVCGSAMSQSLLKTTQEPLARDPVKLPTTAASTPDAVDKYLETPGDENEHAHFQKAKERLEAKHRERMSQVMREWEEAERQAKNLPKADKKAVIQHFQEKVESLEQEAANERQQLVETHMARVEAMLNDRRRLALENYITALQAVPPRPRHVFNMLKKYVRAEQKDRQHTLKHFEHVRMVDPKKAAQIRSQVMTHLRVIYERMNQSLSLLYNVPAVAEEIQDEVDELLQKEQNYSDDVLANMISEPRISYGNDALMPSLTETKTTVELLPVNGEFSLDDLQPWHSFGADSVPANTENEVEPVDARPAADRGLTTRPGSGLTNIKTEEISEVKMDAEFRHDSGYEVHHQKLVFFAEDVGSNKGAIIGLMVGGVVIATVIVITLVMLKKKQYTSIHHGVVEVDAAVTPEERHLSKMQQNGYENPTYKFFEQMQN
smiles,measurement,setting,value
OC(c1ccc(Cl)cc1NCc1ccco1)C(F)(F)F (stereo not drawn),IC50,[1],Not Active
same,Activity,[2],Active
same,Activity,[3],Active
same,Activity,[4],Active
same,Activity,[5],Active
same,Activity,[6],Active
same,inhibition,[7],60.7%
CC(NS(=O)(=O)c1cc(C(=O)O)c(NCc2ccco2)cc1Cl)c1ccccc1 (stereo not drawn),inhibition,[7],17.6%
OC(c1ccc(Br)cc1NCc1ccco1)C(F)(F)F (stereo not drawn),IC50,[1],Not Active
same,Activity,[2],Active
same,Activity,[3],Active
same,Activity,[4],Active
same,Activity,[5],Active
same,Activity,[6],Active
same,inhibition,[7],81.3%
CCCCCCNS(=O)(=O)c1cc(C(=O)O)c(NCc2ccco2)cc1Cl,inhibition,[7],39.2%
CNS(=O)(=O)c1cc(C(N)=O)c(NCc2ccco2)cc1Cl,Activity,[2],Active
same,Activity,[3],Active
same,Activity,[5],Active
same,Activity,[6],Active
same,concentration at 0.5 h,[8],38.2 ng/mL
same,concentration at 2.5 h,[9],29.3 ng/mL
same,concentration at 0.5 h,[10],5.2 ng/g
same,concentration at 2.5 h,[11],3.5 ng/g
same,Kp at 0.5 h,[12],0.14
same,Kp at 2.5 h,[13],0.12
same,inhibition,[7],inactive
O=C(O)c1cc(S(=O)(=O)NC2CC2)c(Cl)cc1NCc1ccco1,IC50,[1],Not Active
same,inhibition,[7],29.2%
O=C(O)c1ccc(Cl)cc1NCc1ccco1,IC50,[1],Not Active
same,inhibition,[7],20.2%
CNS(=O)(=O)c1cc(C(=O)O)c(NCC2CCCO2)cc1Cl (stereo not drawn),IC50,[1]; read-out: IC50,136 µM
same,inhibition,[7],17.5%
CCNC(=O)c1cc(C(=O)O)c(NCc2ccco2)cc1Cl,IC50,[1],Not Active
same,inhibition,[7],24.6%
O=C(O)c1cc(C(=O)N2CCCCC2)c(Cl)cc1NCc1ccco1,IC50,[1],Not Active
same,inhibition,[7],11%
NC(=O)c1cc(C(=O)O)c(NCc2ccco2)cc1Cl,IC50,[1],Not Active
same,inhibition,[7],32.4%
Cc1ccc(CNS(=O)(=O)c2cc(C(=O)O)c(NCc3ccco3)cc2Cl)cc1,IC50,[1],Not Active
same,inhibition,[7],inactive
COc1ccc(C(O)C(F)(F)F)c(NCc2cscn2)c1 (stereo not drawn),inhibition,[7],6.49%
COc1ccc(C(O)C(F)(F)F)c(NCc2ccco2)c1 (stereo not drawn),IC50,[1],Not Active
same,inhibition,[7],36.8%
CNS(=O)(=O)c1cc(C(=O)O)c(NCc2ccco2)cc1Cl,Activity,[14],Active
same,inhibition,[7],inactive
COc1ccc(CNS(=O)(=O)c2cc(C(=O)O)c(NCc3ccco3)cc2Cl)cc1,IC50,[1],Not Active
same,inhibition,[7],27.8%
CN(Cc1ccccc1)S(=O)(=O)c1cc(C(=O)O)c(NCc2ccco2)cc1Cl,Activity,[2],Active
same,Activity,[3],Active
same,Activity,[5],Active
same,Activity,[6],Active
same,Activity,[14],Active
same,concentration at 0.5 h,[8],1030 ng/mL
same,concentration at 2.5 h,[9],873 ng/mL
same,concentration at 0.5 h,[10],0.8 ng/g
same,concentration at 2.5 h,[11],0.1 ng/g
same,Kp at 0.5 h,[12],0.0008
same,inhibition,[7],inactive
CNC(=O)c1cc(C(=O)O)c(NCc2ccco2)cc1Cl,IC50,[1],Not Active
same,inhibition,[7],19.1%
O=C(O)c1cc(S(=O)(=O)NC2CCCCC2)c(Cl)cc1NCc1ccco1,inhibition,[7],11.3%
O=C(O)c1cc(S(=O)(=O)NCCc2ccccc2)c(Cl)cc1NCc1ccco1,IC50,[1],Not Active
same,inhibition,[7],inactive
CN(C)C(=O)c1cc(C(=O)O)c(NCc2ccco2)cc1Cl,IC50,[1],Not Active
same,inhibition,[7],18.4%
NS(=O)(=O)c1cc(C(=O)O)c(NCc2ccco2)cc1Cl [FUROSEMIDE],IC50,[1],Not Active
same,concentration at 0.5 h,[8],1730 ng/mL
same,concentration at 2.5 h,[9],1630 ng/mL
same,concentration at 0.5 h,[10],8.7 ng/g
same,concentration at 2.5 h,[11],7.8 ng/g
same,Kp at 0.5 h,[12],0.005
same,Kp at 2.5 h,[13],0.005
same,inhibition,[7],8.56%
O=C(O)c1cc(S(=O)(=O)N2CCOCC2)c(Cl)cc1NCc1ccco1,inhibition,[7],inactive
O=C(O)c1cc(S(=O)(=O)NCc2ccccc2)c(Cl)cc1NCc1ccco1,IC50,[1],Not Active
same,inhibition,[7],11.8%
CNS(=O)(=O)c1cc(-c2nnn[nH]2)c(NCc2ccco2)cc1Cl,inhibition,[7],14.1%
CNC(=O)c1cc(S(=O)(=O)NC)c(Cl)cc1NCc1ccco1,Activity,[14],Active
same,inhibition,[7],inactive
OC(c1ccc(Cl)cc1NCc1cscn1)C(F)(F)F (stereo not drawn),IC50,[1],Not Active
same,inhibition,[7],27.9%
O=C(O)c1ccc(F)cc1NCc1ccco1,inhibition,[7],12.4%
CNS(=O)(=O)c1cc(-c2noc(=O)[nH]2)c(NCc2ccco2)cc1Cl,IC50,[1],Not Active
same,inhibition,[7],20.2%
O=C(O)c1cc(C(=O)N2CCOCC2)c(Cl)cc1NCc1ccco1,IC50,[1],Not Active
same,inhibition,[7],34%
CNS(=O)(=O)c1cc(C(=O)N(C)C)c(NCc2ccco2)cc1Cl,Activity,[14],Active
same,concentration at 0.5 h,[8],302 ng/mL
same,concentration at 2.5 h,[9],83.2 ng/mL
same,concentration at 0.5 h,[10],61.1 ng/g
same,concentration at 2.5 h,[11],18.5 ng/g
same,Kp at 0.5 h,[12],0.2
same,Kp at 2.5 h,[13],0.22
same,inhibition,[7],25.2%
CNS(=O)(=O)c1cc(CO)c(NCc2ccco2)cc1Cl,inhibition,[7],15%
O=C(O)c1cc(S(=O)(=O)N2CCCCC2)c(Cl)cc1NCc1ccco1,IC50,[1],Not Active
same,inhibition,[7],19.1%
CNS(=O)(=O)c1cc(C(=O)OC)c(NCc2ccco2)cc1Cl,inhibition,[7],27.1%
CN(C)S(=O)(=O)c1cc(C(=O)O)c(NCc2ccco2)cc1Cl,inhibition,[7],inactive
CNS(=O)(=O)c1cc(C(O)C(F)(F)F)c(NCc2ccco2)cc1Cl (stereo not drawn),IC50,[1],Not Active
O=C(Nc1ccccc1)c1cc(C(=O)O)c(NCc2ccco2)cc1Cl,IC50,[1],Not Active
same,inhibition,[7],29.4%
CCNS(=O)(=O)c1cc(C(=O)O)c(NCc2ccco2)cc1Cl,inhibition,[7],21.3%
O=C(O)c1cc(S(=O)(=O)Nc2ccccc2)c(Cl)cc1NCc1ccco1,inhibition,[7],17.4%
OC(c1ccc(Br)cc1NCc1cscn1)C(F)(F)F (stereo not drawn),IC50,[1],Not Active
same,Activity,[14],Active
same,inhibition,[7],33%
